In ChEMBL document CHEMBL1158358, “Synthesis, antimicrobial and cytotoxic activities of some 5-arylidene-4-thioxo-thiazolidine-2-ones” (Eur J Med Chem, 2009):
≈ marks a conversion by molar mass, not a printed value.

Experiments:
Assay type in all cases: functional
[1] = test system: Pseudomonas aeruginosa; experiment: Antimicrobial activity against Pseudomonas aeruginosa UFPEDA 39 at 300 ug/disk after 24 hrs by disk diffusion method; conditions: UFPEDA 39, 24 h, read-out: IZ
Summary of the method: (§1)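 Preliminary screen by disk diffusion. Paper disks (6 mm) holding 300 µg of compound were placed on agar plates inoculated with a standardized microbial suspension. DMSO-only disks served as negative controls. A mean inhibition zone below 7 mm was scored as no sensitivity. Values are means, n = 3.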

[2] = test system: Escherichia coli; experiment: Antimicrobial activity against Escherichia coli UFPEDA 224 at 300 ug/disk after 24 hrs by disk diffusion method; conditions: UFPEDA 224, 24 h, read-out: IZ; summary of the method: as §1
[3] = test system: Staphylococcus aureus; experiment: Antimicrobial activity against multidrug-resistant Staphylococcus aureus H.C. 20981 isolate after 20 hrs by twofold serial dilution technique; conditions: H.C. 20981, 20 h
Summary of the method: (§2)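 Twofold serial dilution MIC in agar plates against Gram-positive strains and multidrug-resistant clinical isolates. Inoculum applied was 10⁵ CFU/plate. Plates with culture medium plus DMSO served as negative control. MIC was read after incubation at 35 °C for 20 h.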

[4] = test system: Staphylococcus aureus; experiment: Antimicrobial activity against multidrug-resistant Staphylococcus aureus H.C. 20489 isolate after 20 hrs by twofold serial dilution technique; conditions: H.C. 20489, 20 h; summary of the method: as §2
[5] = test system: Mycolicibacterium smegmatis; experiment: Antimicrobial activity against Mycobacterium smegmatis UFPEDA 71 after 20 hrs by twofold serial dilution technique; conditions: UFPEDA 71, 20 h
Summary of the method: (§3)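 MIC was determined by twofold serial dilution. Bacteria were tested in plates at 10⁵ CFU/plate and read after 20 h. C. albicans was tested in tubes at 10³ CFU/tube and read after 48 h. All incubations were at 35 °C. Medium plus DMSO served as the negative control.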

[6] = test system: Micrococcus luteus; experiment: Antimicrobial activity against Micrococcus luteus UFPEDA 06 after 20 hrs by twofold serial dilution technique; conditions: UFPEDA 06, 20 h; summary of the method: as §3
[7] = test system: Staphylococcus; experiment: Antimicrobial activity against coagulase-negative Staphylococcus H.A.M. 278 isolate after 20 hrs by twofold serial dilution technique; conditions: H.A.M. 278, 20 h; summary of the method: as §3
[8] = test system: Enterococcus faecalis; experiment: Antimicrobial activity against Enterococcus faecalis UFPEDA 138 at 300 ug/disk after 24 hrs by disk diffusion method; conditions: UFPEDA 138, 24 h, read-out: IZ; summary of the method: as §1
[9] = test system: Staphylococcus aureus; experiment: Antimicrobial activity against Staphylococcus aureus UFPEDA 01 at 300 ug/disk after 24 hrs by disk diffusion method; conditions: UFPEDA 01, 24 h, read-out: IZ; summary of the method: as §1
[10] = test system: Bacillus subtilis; experiment: Antimicrobial activity against Bacillus subtilis UFPEDA 16 after 20 hrs by twofold serial dilution technique; conditions: UFPEDA 16, 20 h; summary of the method: as §3
[11] = test system: Mycolicibacterium smegmatis; experiment: Antimicrobial activity against Mycobacterium smegmatis UFPEDA 71 at 300 ug/disk after 24 hrs by disk diffusion method; conditions: UFPEDA 71, 24 h, read-out: IZ; summary of the method: as §1
[12] = test system: NCI-H292; experiment: Cytotoxicity against human NCI-H292 cells at 2.5 ug/mL after 72 hrs by MTT assay; conditions: NCI-H292, 72 h, read-out: GI
Summary of the method: (§4)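 MTT antiproliferative assay. Cells were diluted to 10⁵ cells/mL in 96-well plates and preincubated for 24 h at 37 °C in humid 5% CO₂. Compounds or vincristine (reference) were then added. Formazan was dissolved and OD read at 540 nm, compared with medium-only control cells. Run in triplicate.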

[13] = test system: Staphylococcus aureus; experiment: Antimicrobial activity against multidrug-resistant Staphylococcus aureus H.C. 20905 isolate after 20 hrs by twofold serial dilution technique; conditions: H.C. 20905, 20 h; summary of the method: as §2
[14] = test system: Staphylococcus aureus; experiment: Antimicrobial activity against multidrug-resistant Staphylococcus aureus H.C. 21141 isolate after 20 hrs by twofold serial dilution technique; conditions: H.C. 21141, 20 h; summary of the method: as §2
[15] = test system: Staphylococcus aureus; experiment: Antimicrobial activity against multidrug-resistant Staphylococcus aureus H.C. 20794 isolate after 20 hrs by twofold serial dilution technique; conditions: H.C. 20794, 20 h; summary of the method: as §2
[16] = test system: Staphylococcus; experiment: Antimicrobial activity against coagulase-negative Staphylococcus H.A.M. 338 isolate after 20 hrs by twofold serial dilution technique; conditions: H.A.M. 338, 20 h; summary of the method: as §3
[17] = test system: HEp-2; experiment: Cytotoxicity against human Hep2 cells at 2.5 ug/mL after 72 hrs by MTT assay; conditions: HEp-2, 72 h, read-out: GI; summary of the method: as §4
[18] = test system: HEp-2; experiment: Cytotoxicity against human Hep2 cells at 1.25 ug/mL after 72 hrs by MTT assay; conditions: HEp-2, 72 h, read-out: GI; summary of the method: as §4
[19] = test system: Serratia marcescens; experiment: Antimicrobial activity against Serratia marcescens UFPEDA 398 at 300 ug/disk after 24 hrs by disk diffusion method; conditions: UFPEDA 398, 24 h, read-out: IZ; summary of the method: as §1
[20] = test system: Staphylococcus aureus; experiment: Antimicrobial activity against multidrug-resistant Staphylococcus aureus H.C. 21036 isolate after 20 hrs by twofold serial dilution technique; conditions: H.C. 21036, 20 h; summary of the method: as §2
[21] = test system: HEp-2; experiment: Cytotoxicity against human Hep2 cells at 5 ug/mL after 72 hrs by MTT assay; conditions: HEp-2, 72 h, read-out: GI; summary of the method: as §4
[22] = test system: Enterococcus faecalis; experiment: Antimicrobial activity against multidrug-resistant Enterococcus faecalis H.C. 24708 isolate after 20 hrs by twofold serial dilution technique; conditions: H.C. 24708, 20 h; summary of the method: as §2
[23] = test system: HEp-2; experiment: Cytotoxicity against human Hep2 cells at 10 ug/mL after 72 hrs by MTT assay; conditions: HEp-2, 72 h, read-out: GI; summary of the method: as §4
[24] = test system: NCI-H292; experiment: Cytotoxicity against human NCI-H292 cells at 1.25 ug/mL after 72 hrs by MTT assay; conditions: NCI-H292, 72 h, read-out: GI; summary of the method: as §4
[25] = test system: Enterococcus faecalis; experiment: Antimicrobial activity against multidrug-resistant Enterococcus faecalis H.C. 21944 isolate after 20 hrs by twofold serial dilution technique; conditions: H.C. 21944, 20 h; summary of the method: as §2
[26] = test system: Staphylococcus aureus; experiment: Antimicrobial activity against Staphylococcus aureus UFPEDA 01 after 20 hrs by twofold serial dilution technique; conditions: UFPEDA 01, 20 h; summary of the method: as §2
[27] = test system: NCI-H292; experiment: Cytotoxicity against human NCI-H292 cells at 10 ug/mL after 72 hrs by MTT assay; conditions: NCI-H292, 72 h, read-out: GI; summary of the method: as §4
[28] = test system: Bacillus subtilis; experiment: Antimicrobial activity against Bacillus subtilis UFPEDA 16 at 300 ug/disk after 24 hrs by disk diffusion method; conditions: UFPEDA 16, 24 h, read-out: IZ; summary of the method: as §1
[29] = test system: Enterococcus faecalis; experiment: Antimicrobial activity against multidrug-resistant Enterococcus faecalis H.C. 21752 isolate after 20 hrs by twofold serial dilution technique; conditions: H.C. 21752, 20 h; summary of the method: as §2
[30] = test system: Enterococcus faecalis; experiment: Antimicrobial activity against multidrug-resistant Enterococcus faecalis H.C. 24962 isolate after 20 hrs by twofold serial dilution technique; conditions: H.C. 24962, 20 h; summary of the method: as §2
[31] = test system: Candida albicans; experiment: Antimicrobial activity against Candida albicans UFPEDA 1007 at 300 ug/disk after 48 hrs by disk diffusion method; conditions: UFPEDA 1007, 48 h, read-out: IZ; summary of the method: as §1
[32] = test system: Candida albicans; experiment: Antimicrobial activity against Candida albicans UFPEDA 1007 after 48 hrs by twofold serial dilution technique; conditions: UFPEDA 1007, 48 h; summary of the method: as §3
[33] = test system: NCI-H292; experiment: Cytotoxicity against human NCI-H292 cells at 5 ug/mL after 72 hrs by MTT assay; conditions: NCI-H292, 72 h, read-out: GI; summary of the method: as §4
[34] = test system: Enterococcus faecalis; experiment: Antimicrobial activity against Enterococcus faecalis UFPEDA 138 after 20 hrs by twofold serial dilution technique; conditions: UFPEDA 138, 20 h; summary of the method: as §3
[35] = test system: Micrococcus luteus; experiment: Antimicrobial activity against Micrococcus luteus UFPEDA 06 at 300 ug/disk after 24 hrs by disk diffusion method; conditions: UFPEDA 06, 24 h, read-out: IZ; summary of the method: as §1

SMILES	zone of inhibition at 300 µg/disc [1]	zone of inhibition at 300 µg/disc [2]	MIC [3]	MIC [4]	MIC [5]	MIC [6]	MIC [7]	zone of inhibition at 300 µg/disc [8]	zone of inhibition at 300 µg/disc [9]	MIC [10]	zone of inhibition at 300 µg/disc [11]	inhibition of growth at 2.5 µg/mL [12]	MIC [13]	MIC [14]	MIC [15]	MIC [16]	inhibition of growth at 2.5 µg/mL [17]	inhibition of growth at 1.25 µg/mL [18]	zone of inhibition at 300 µg/disc [19]	MIC [20]	other results
O=C1NC(=S)/C(=C/c2ccccc2Cl)S1	< 7 mm	< 7 mm	4 µg/mL (≈ 15.6 µM)	2 µg/mL (≈ 7.82 µM)	16 µg/mL (≈ 62.6 µM)	16 µg/mL (≈ 62.6 µM)	32 µg/mL (≈ 125 µM)	16 mm	25 mm	16 µg/mL (≈ 62.6 µM)	20 mm	19.9%	2 µg/mL (≈ 7.82 µM)	8 µg/mL (≈ 31.3 µM)	2 µg/mL (≈ 7.82 µM)	8 µg/mL (≈ 31.3 µM)	-11.5%	-11.3%	< 7 mm	2 µg/mL (≈ 7.82 µM)	inhibition of growth at 5 µg/mL [21]: 5.97%; MIC [22]: 16 µg/mL (≈ 62.6 µM); inhibition of growth at 10 µg/mL [23]: 21.1%; inhibition of growth at 1.25 µg/mL [24]: 10.6%; MIC [25]: 32 µg/mL (≈ 125 µM); MIC [26]: 4 µg/mL (≈ 15.6 µM); inhibition of growth at 10 µg/mL [27]: 45%; zone of inhibition at 300 µg/disc [28]: 17 mm; MIC [29]: 16 µg/mL (≈ 62.6 µM); MIC [30]: 32 µg/mL (≈ 125 µM); zone of inhibition at 300 µg/disc [31]: 12 mm; MIC [32]: 32 µg/mL (≈ 125 µM); inhibition of growth at 5 µg/mL [33]: 34.2%; MIC [34]: 16 µg/mL (≈ 62.6 µM); zone of inhibition at 300 µg/disc [35]: 18 mm
O=C1NC(=S)/C(=C/c2ccc(Cl)cc2Cl)S1	< 7 mm	< 7 mm	2 µg/mL (≈ 6.89 µM)	2 µg/mL (≈ 6.89 µM)	4 µg/mL (≈ 13.8 µM)	8 µg/mL (≈ 27.6 µM)	4 µg/mL (≈ 13.8 µM)	18 mm	23 mm	2 µg/mL (≈ 6.89 µM)	19 mm	14.7%	2 µg/mL (≈ 6.89 µM)	4 µg/mL (≈ 13.8 µM)	2 µg/mL (≈ 6.89 µM)	2 µg/mL (≈ 6.89 µM)	15.3%	6.83%	< 7 mm	8 µg/mL (≈ 27.6 µM)	inhibition of growth at 5 µg/mL [21]: 20%; MIC [22]: 8 µg/mL (≈ 27.6 µM); inhibition of growth at 10 µg/mL [23]: 24.8%; inhibition of growth at 1.25 µg/mL [24]: 12.1%; MIC [25]: 4 µg/mL (≈ 13.8 µM); MIC [26]: 2 µg/mL (≈ 6.89 µM); inhibition of growth at 10 µg/mL [27]: 38.4%; zone of inhibition at 300 µg/disc [28]: 24 mm; MIC [29]: 4 µg/mL (≈ 13.8 µM); MIC [30]: 8 µg/mL (≈ 27.6 µM); zone of inhibition at 300 µg/disc [31]: 15 mm; MIC [32]: 32 µg/mL (≈ 110 µM); inhibition of growth at 5 µg/mL [33]: 29.3%; MIC [34]: 16 µg/mL (≈ 55.1 µM); zone of inhibition at 300 µg/disc [35]: 24 mm
